Bioassay records from PubChem.
E-selectin induc: E-selectin induction in HUVECs, primary screen, imaging, HUVEC, immunofluorescence imaging, single point; P16581; normalized: neutral wells 0, TNF-alpha wells 100; activation, % at 7.58 µM; 0.37% of 260,000 active; AID 686992, 2013;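 active means mean E-selectin-positive cell signal at least 10% of the positive control, reached in at least 60% of replicates, without over 20% cell loss; inconclusive means no rule given, readout overlaps actives, possibly toxicity-flagged; inactive means the rest, including those meeting only one limit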
Target sequence (P16581 whole entry, looked up): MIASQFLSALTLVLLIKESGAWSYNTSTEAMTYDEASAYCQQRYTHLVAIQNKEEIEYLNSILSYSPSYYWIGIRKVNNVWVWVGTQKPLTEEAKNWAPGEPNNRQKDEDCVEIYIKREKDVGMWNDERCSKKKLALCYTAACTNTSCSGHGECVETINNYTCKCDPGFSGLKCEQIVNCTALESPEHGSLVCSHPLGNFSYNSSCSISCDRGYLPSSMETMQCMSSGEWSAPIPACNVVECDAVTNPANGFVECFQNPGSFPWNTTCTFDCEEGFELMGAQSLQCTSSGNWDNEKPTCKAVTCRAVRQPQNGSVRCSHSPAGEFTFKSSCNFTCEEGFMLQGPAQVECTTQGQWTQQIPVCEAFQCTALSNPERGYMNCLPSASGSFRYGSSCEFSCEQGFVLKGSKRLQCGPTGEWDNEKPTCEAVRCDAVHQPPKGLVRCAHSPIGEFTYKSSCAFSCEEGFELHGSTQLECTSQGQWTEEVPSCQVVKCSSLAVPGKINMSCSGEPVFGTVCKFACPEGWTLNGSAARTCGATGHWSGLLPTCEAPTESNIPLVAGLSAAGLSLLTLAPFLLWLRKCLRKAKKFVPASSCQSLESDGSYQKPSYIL
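Read-out basis: % PE-positive cells; Test system: HUVEC primary endothelial cells; Technique: immunofluorescence imaging; Dosing: single-point compound dose.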
ERAP1 HTS inh: human ERAP1 aminopeptidase inhibitors, primary screen, biochemical, single point, plate reader; 0.15% of 340,000 active; recombinant ERAP1, Leu-AMC fluorescence, 60 min; inhibition, % at 10.7 µM; Endoplasmic reticulum aminopeptidase 1 (Homo sapiens), Q9NZ08;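 active means mean replicate inhibition of at least 30%, or all replicates individually reaching that 30% level; inactive means mean below 30% and not every replicate reaching it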;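 further: 0% = neutral control wells and 100% = L-leucinethiol positive control wells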
DENV2 CPE: inhibitors of DENV2 cytopathic effect, primary screen, cell-based, plate reader, single concentration; DENV2-infected cells, cytopathic effect rescue; CPE inhibition, % at 9.99 µM; 1.7% of 350,000 active; AID 651640, 2012; in the data active means CPE inhibition above about 20%, passing the limit was not always enough; inconclusive means no clear call, values can overlap the other calls; tested in BHK-21 cells;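 further: 0% = median of neutral control wells and 100% = median of positive control wells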
SIRT5 block: SIRT5 desuccinylase inhibitors, primary screen, biochemical, fluorescence imaging, single point, set 5 | NAD-dependent protein deacylase sirtuin-5, mitochondrial (Homo sapiens), Q9NXA8 | Purified SirT5, succinyl-peptide AMC, trypsin-coupled fluorescence | inhibition, % at 15 µM | 1.1% of 330,000 active; in the data active means inhibition above about 15%; inconclusive means no clear call, values can overlap the other calls
PglD inh: C. jejuni PglD acetyltransferase inhibitors, primary screen, biochemical, DTNB colorimetric, single point. 0.098% of 360,000 active. purified PglD enzyme, DTNB colorimetric CoA detection. UDP-N-acetylbacillosamine N-acetyltransferase PglD (Campylobacter jejuni). inhibition, % at 12.5 µM; in the data active means inhibition above about 16%, passing the limit was not always enough; inconclusive means no clear call, values can overlap the other calls
Active calls of the source: *; ! = repeats disagree. A selection: hits, their analogues and other compounds. The true share with any hit is near 2.5%.

C[C@H](CO)N1C[C@H](C)[C@H](CN(C)S(=O)(=O)c2cccc(F)c2)Oc2ncc(C#CC(C)(C)O)cc2C1=O was read as E-selectin induc 0, ERAP1 HTS inh -2, DENV2 CPE -2, SIRT5 block 0 and PglD inh -2.
Screening Cc1ccc(-n2c(C)c(C)c3c(NCCCO)ncnc32)cc1 returned ERAP1 HTS inh 1, DENV2 CPE -2, SIRT5 block 1 and PglD inh 0.
O=C(Cc1cccs1)NCCc1ccc(F)cc1 was read as ERAP1 HTS inh -4, DENV2 CPE -2, SIRT5 block -2 and PglD inh 6.
COc1ccc(CNC(=O)C[C@H]2C(=O)N(Cc3ccccc3)C[C@@H]2Cc2ccccc2)cc1 was read as E-selectin induc 0, ERAP1 HTS inh 0, DENV2 CPE 30*, SIRT5 block -4 and PglD inh -5.
C[C@@H]1CN([C@H](C)CO)C(=O)c2cc(NS(=O)(=O)c3ccc(F)cc3)ccc2O[C@H]1CN(C)C(=O)NC1CCCCC1 was read as E-selectin induc 0, ERAP1 HTS inh -3, DENV2 CPE 17, SIRT5 block 1 and PglD inh 5.
For Cc1cc(C)c(OCCCNC2CCCC2)c(Br)c1 the results were ERAP1 HTS inh -5, DENV2 CPE 28* and PglD inh -4.
For CO[C@@H]1CN(C)C(=O)c2ccc(NS(=O)(=O)c3ccccc3)cc2OC[C@H](C)N(C)C[C@H]1C the results were E-selectin induc 0, ERAP1 HTS inh -1, DENV2 CPE 25*, SIRT5 block -2 and PglD inh 2.
For Cc1c(N(C)C(=O)COc2ccc3ccccc3c2)c(=O)n(-c2ccccc2)n1C the results were E-selectin induc 42*, ERAP1 HTS inh -6, DENV2 CPE -2, SIRT5 block 1 and PglD inh -8.
`Cn1c(=O)oc2cc(S(=O)(=O)N3CCCC(C(=O)NCCN4CCOCC4)C3)ccc21` (stereo unspecified) gave E-selectin induc 0, ERAP1 HTS inh 3, DENV2 CPE 83*, SIRT5 block 0 and PglD inh 1.
CC(O)CNc1nc2sc3c(c2c(=O)n1Cc1ccco1)CCCCC3 (stereo unspecified) was read as E-selectin induc 11, ERAP1 HTS inh 0, DENV2 CPE 29* and SIRT5 block -4.
Screening CS(=O)(=O)Nc1cccc(NC(=O)c2cccc3c(-c4ccc(F)c(F)c4)coc23)c1 returned E-selectin induc inconclusive, ERAP1 HTS inh 5, DENV2 CPE 19, SIRT5 block 15* and PglD inh -4.
Screening COCC(=O)N1CCCCN2[C@H](CO)[C@H](c3ccc(-c4ccc(C)cc4)cc3)[C@@H]2C1 returned E-selectin induc 1, ERAP1 HTS inh 0, DENV2 CPE inconclusive, SIRT5 block -3 and PglD inh -6.
Screening CC1(C)CC(=O)c2cc(C(=O)NNc3ccccc3)c(=O)n(-c3ccccc3)c2C1 returned E-selectin induc 1, ERAP1 HTS inh -7, DENV2 CPE 3 and SIRT5 block 21*.
For CC(=O)c1ccccc1NC(=O)c1ccc(OCc2c(C)noc2C)cc1 the results were ERAP1 HTS inh 1, DENV2 CPE -5 and PglD inh 2.
`C[C@H]1CN([C@@H](C)CO)C(=O)CCCn2nncc2CO[C@@H]1CN(C)S(=O)(=O)c1ccc2ccccc2c1` gave E-selectin induc 1, ERAP1 HTS inh 10, DENV2 CPE -4, SIRT5 block -2 and PglD inh -9.
CN(Cc1ccc(Cl)cc1Cl)C(=O)CNC(=O)c1ccc2c(c1)OCO2 was read as ERAP1 HTS inh -2, DENV2 CPE 0 and SIRT5 block -4.
For Cc1ccc(NCc2n[nH]c(=S)n2-c2ccccc2)cc1 the results were E-selectin induc 30*, ERAP1 HTS inh 2, DENV2 CPE -3 and SIRT5 block 12.
For Nc1cc(S(=O)(=O)O)cc([N+](=O)[O-])c1O the results were E-selectin induc 2, ERAP1 HTS inh 4, DENV2 CPE 4 and SIRT5 block 30*.
CCOC(=O)c1[nH]c(C)c(C(=O)OC)c1C was read as E-selectin induc 5, DENV2 CPE 1 and SIRT5 block -1.
Screening COc1ccc2c3c(n(C)c2c1)[C@H](CO)NCC31CCN(Cc2cc(-c3ccccc3)on2)CC1 returned E-selectin induc 1, ERAP1 HTS inh -3, DENV2 CPE -24 and SIRT5 block 12.
For Cc1cc(C)cc(OCC(=O)OC/C(O)=C(\C#N)c2nc3ccccc3[nH]2)c1 the results were E-selectin induc 0.
O=C(NNC(=O)c1ccccc1F)c1ccc(-c2ccccc2Cl)o1 was read as E-selectin induc 0, ERAP1 HTS inh 6, DENV2 CPE 21*, SIRT5 block -1 and PglD inh 4.
`O=C(N/N=C1/CCS(=O)(=O)c2ccc(F)cc21)c1ccccn1` gave E-selectin induc 1, ERAP1 HTS inh 4, DENV2 CPE inconclusive and SIRT5 block 0.
For C[C@@H]1CCCCO[C@@H](CN(C)Cc2ccc3c(c2)OCO3)[C@H](C)CN([C@H](C)CO)C(=O)c2cc(NC(=O)NC3CCCCC3)ccc2O1 the results were E-selectin induc 0, ERAP1 HTS inh 4, DENV2 CPE inconclusive, SIRT5 block -9 and PglD inh 0.
`COc1ccc(S(=O)(=O)N(C)C[C@H]2OCCCC[C@H](C)Oc3ccc(NS(=O)(=O)c4ccc(Cl)cc4)cc3C(=O)N([C@H](C)CO)C[C@@H]2C)cc1` gave E-selectin induc 0, ERAP1 HTS inh -2, DENV2 CPE -7 and SIRT5 block 3.
For COCCn1c(SCC(=O)Nc2ccc3c(c2)OCCO3)nnc1C(C)C the results were E-selectin induc 0, ERAP1 HTS inh -3, DENV2 CPE 22*, SIRT5 block 0 and PglD inh -2.
Screening O=C(N[C@@H]1CC[C@@H](CC(=O)N2CCN(c3ccccc3)CC2)O[C@H]1CO)c1ccncc1 returned E-selectin induc 0, ERAP1 HTS inh -4, DENV2 CPE 31*, SIRT5 block -1 and PglD inh 2.
Screening CC(=O)Nc1sc(/C(C#N)=C\c2cccc(Cl)c2)nc1-c1ccc(C)cc1 returned ERAP1 HTS inh -2, DENV2 CPE -3, SIRT5 block -1 and PglD inh -11.
N#C[C@@H]1[C@@H](c2ccc(C3=CCCCC3)cc2)[C@H](CO)N1C(=O)C1CCOCC1 was read as E-selectin induc 2, ERAP1 HTS inh 0, DENV2 CPE 4, SIRT5 block -3 and PglD inh -1.
Screening C[C@@H]1CN([C@@H](C)CO)S(=O)(=O)c2ccc(C#CC3CCCC3)cc2O[C@H]1CN(C)C returned E-selectin induc 0, ERAP1 HTS inh -7, DENV2 CPE 22*, SIRT5 block 2 and PglD inh 7.
